Bioassay records deposited in PubChem by Sanford-Burnham Center for Chemical Genomics.
PfGluPho inh = PfG6PD (Plasmodium falciparum) enzyme inhibition; inhibition, % at 20 µM; PfGluPho enzyme, NADPH resazurin-diaphorase fluorescence; hit rate 0.78% among 350,000;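 active = inhibition reaching at least a set limit at 20 µM in the primary screen, cut at about 59% in these data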;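 also: 0% = DMSO wells with substrate and 100% = DMSO wells lacking glucose-6-phosphate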
Diaphorase inh = diaphorase inhibition or chemical oxidation counter-screen; hit rate 0.69% among 190,000; inhibition, % at 20 µM; diaphorase resazurin-to-resorufin fluorescence, NADH, 16 min; bacterial (C. kluyveri) enzyme, not human;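 active = primary screen inhibition at 20 µM above a set limit, cut at about 50% in these data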;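 also: plate controls were DMSO with full reaction for no effect and wells lacking NADH for full effect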
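controls = No-NADH positive control and DMSO neutral control | system = Clostridium kluyveri diaphorase enzyme | timing = reaction incubation of 16 min at room temperature | signal = resorufin fluorescence 544/590 nm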
G6PDH counter = inhibits Leuconostoc G6PDH, flagging false hits in G6PDH-based assays; Purified L. mesenteroides G6PDH, diaphorase/resazurin coupled fluorescence, 45 min; inhibition, % at 5 µM; hit rate 0.12% among 200,000; in the data active = inhibition above about 50%
HKDC1 inh = inhibitors of human hexokinase HKDC1. hit rate 0.16% among 340,000. Q2TB90. AID 493160. inhibition, % at 20 µM. recombinant HKDC1, G6PDH/diaphorase resazurin coupled fluorescence;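 active = inhibition above about 35% when tested at 20 µM, limit read from the data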;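 also: plate controls were DMSO wells with enzyme for no effect and DMSO wells lacking enzyme for full effect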
Target sequence (Q2TB90 whole entry, looked up): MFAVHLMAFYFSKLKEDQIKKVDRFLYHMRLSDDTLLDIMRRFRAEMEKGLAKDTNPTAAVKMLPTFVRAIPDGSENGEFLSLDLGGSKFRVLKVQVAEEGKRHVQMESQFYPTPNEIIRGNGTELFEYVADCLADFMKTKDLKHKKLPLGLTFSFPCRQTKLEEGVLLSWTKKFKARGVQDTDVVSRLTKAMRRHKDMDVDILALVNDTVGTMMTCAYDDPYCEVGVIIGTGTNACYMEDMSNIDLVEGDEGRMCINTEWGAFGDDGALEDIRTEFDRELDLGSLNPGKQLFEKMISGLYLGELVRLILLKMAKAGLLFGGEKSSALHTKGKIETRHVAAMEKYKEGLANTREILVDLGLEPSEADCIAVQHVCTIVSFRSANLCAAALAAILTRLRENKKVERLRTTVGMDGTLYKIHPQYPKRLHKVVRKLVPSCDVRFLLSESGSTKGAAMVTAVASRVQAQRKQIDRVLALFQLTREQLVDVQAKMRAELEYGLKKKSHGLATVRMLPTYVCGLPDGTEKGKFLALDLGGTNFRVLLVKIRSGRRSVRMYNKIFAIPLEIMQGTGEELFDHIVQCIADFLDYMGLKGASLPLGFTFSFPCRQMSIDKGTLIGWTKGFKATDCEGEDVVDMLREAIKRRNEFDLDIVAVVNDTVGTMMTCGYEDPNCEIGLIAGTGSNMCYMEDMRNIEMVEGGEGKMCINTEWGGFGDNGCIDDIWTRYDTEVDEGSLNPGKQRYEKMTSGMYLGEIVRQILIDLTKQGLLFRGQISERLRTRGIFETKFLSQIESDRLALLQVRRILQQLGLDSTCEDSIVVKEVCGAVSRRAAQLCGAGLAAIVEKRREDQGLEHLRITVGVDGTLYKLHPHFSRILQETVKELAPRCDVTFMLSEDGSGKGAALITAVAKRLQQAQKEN
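Assay system – recombinant HKDC1 (HK5) hexokinase enzyme, produced in-house · Input – HKDC1 at 5 µg/mL · Reagent – glucose plus 1 mM ATP as hexokinase substrates · Timing – 90 min reaction incubation at room temperature, dark · Measured by – G6PDH/diaphorase-coupled fluorescence, 1 mM NADP, 100 µM resazurin, 525/613 nm · Benchmarks – DMSO-enzyme wells negative, buffer-substituted wells positive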
Numbers without * were called inactive; . = no result shown. A selection: hits, their analogues and other compounds. The true share with any hit is near 1.2%.

SMILES	PfGluPho inh	Diaphorase inh	G6PDH counter	HKDC1 inh
O=C(C1CCCC1)N1CCN=C1SCc1cccc([N+](=O)[O-])c1	3.9	4.0	10.4	0.3
O=c1c2ccccc2[nH]c2ccc(F)cc12	14.0	10.4	4.4	-4.4
COc1cc(/C=C2\SC(=S)N(Nc3ccccc3)C2=O)ccc1O	-52.0	16.1	-15.9	9.8
O=C(O)c1cccc(-n2sc3ccccc3c2=O)c1	114.2*	.	.	5.2
Cc1c(NC(=O)CSc2ccccc2F)c(=O)n(-c2ccccc2)n1C	-4.6	50.1*	0.7	-1.7
N#Cc1c(N)nc2c3c(sc(=N)c2c1N)NC(=O)CC3c1c(F)cccc1Cl (centres undefined)	4.9	52.8*	-1.7	1.1
c1ccc(-[n+]2nc(Nc3cccc4ccccc34)sc2-c2c3ccccc3cc3ccccc23)cc1	83.5*	.	.	17.7
COc1ccc(OC)c(C2CC(=O)N3CN(c4ccccc4)CSC3=C2C#N)c1 (centres undefined)	80.8*	37.6	9.9	12.1
CCn1c(=O)n(CC)c2cc(N)ccc21	18.1	74.8*	9.6	-8.2
Cc1cc2cc(C(c3nnnn3Cc3ccco3)N3CCc4ccccc43)c(=O)[nH]c2cc1C (centres undefined)	54.0	82.6*	22.9	20.7
Nc1scc2c(C(=O)N/N=C/c3ccc(Cl)cc3)nn(-c3ccccc3)c(=O)c12	56.0	75.2*	20.4	18.9
Cc1cccc(N(CC(=O)Nc2cccnc2)S(C)(=O)=O)c1	15.7	.	.	-1.0
CC1CCCCN1c1nnc(NC(=O)Cn2c(=O)oc3ccccc32)s1 (centres undefined)	-10.8	62.5*	7.2	-0.1
Cc1[nH][nH]c(=O)c1C(c1ccc(Cl)cc1)c1c(C)[nH][nH]c1=O	7.2	.	.	-0.2
COc1ccc(C(=O)Nc2nnc(-c3ccccc3)s2)cc1	-10.0	.	.	2.8
Cc1cccc(N2CCN(C(=O)Cn3sc4nc(C)cc(C)c4c3=O)CC2C)c1 (centres undefined)	104.9*	21.9	-2.9	-2.0
O=C1/C(=C/c2ccccc2)CCc2ccc(Cl)nc21	16.6	.	.	21.2
CC1=CC(=O)C2(C)C(C)=C(C)C12C (centres undefined)	-2.4	.	.	.
O=[N+]([O-])c1cc(/C=N/n2c(-c3cccnc3)n[nH]c2=S)ccc1Cl	25.0	51.0*	2.2	-0.1
CNc1ccc(Br)cc(C(=O)/C=C/c2cccc(OC)c2OC)c1=O	33.6	58.9*	25.1	26.9
CN1CCc2c(sc(NC(=O)c3cc4cc([N+](=O)[O-])ccc4s3)c2C(N)=O)C1	.	12.5	-1.5	.
CC[n+]1c(/C=C/N(C)c2ccccc2)n(-c2ccccc2)c2ccc(-c3nc4ccccc4s3)cc21	75.3*	.	.	22.3
O=c1c2ccccc2ncn1-c1ccc(Cl)cc1	-12.7	.	.	-2.7
COc1ccc(Cc2nc3ccc(C(=O)N4CCCCC4CO)cc3o2)cc1OC (centres undefined)	4.8	.	.	.
Cc1nn(-c2ccccc2)c(C)c1/C=N/n1c(-c2ccncc2)n[nH]c1=S	36.8	79.5*	0.8	-1.9
SMILES	PfGluPho inh	Diaphorase inh	G6PDH counter	HKDC1 inh
CC(C)(C)C(=O)NC(=S)Nc1sc2c(c1C(N)=O)CCC2	-2.3	50.3*	0.5	5.4
CCCCNc1nc(=S)n(-c2ccccc2)c(C)c1C(C)=O	-21.1	71.4*	1.5	9.2
Cc1ccc(C2C(C#N)=C(N)SC(N)=C2C#N)o1	.	65.8*	21.1	.
O=C(NCc1ccccn1)C(=O)NCC1OCCN1S(=O)(=O)c1ccc(Cl)cc1 (centres undefined)	-14.1	.	.	4.0
COc1cc(CCC(=O)OCC(N)=O)cc(OC)c1OC	-14.5	2.8	10.1	-0.7
O=C(N=Nc1ccc(NOC(=O)c2ccccc2Br)cc1)c1ccccc1O	.	64.7*	-2.0	.
C=CC(=O)Nc1cccc(N(C)c2ccnc(Nc3ccc(N4CCN(C)CC4)cc3)n2)c1	66.3*	.	.	8.9
CCN1C(=O)[C@H]2[C@H]3CN=C(SCc4ccc(C)cc4)N3[C@@](Cc3ccccc3)(C(=O)OC)[C@H]2C1=O	13.6	.	.	-1.7
COc1ccc(-c2c(-c3cc(OC)c(OC)c(OC)c3)noc2C)cn1	9.5	.	.	3.0
COc1ccc(Nc2nc(C)cc(=O)[nH]2)cc1	6.3	3.2	3.1	1.6
COCCCN1C(=O)c2ccc(C(=O)OCC(=O)N3CCN(c4ccccc4)CC3)cc2C1=O	-13.3	.	.	-1.7
CC(=O)N1CCN(C2=Nc3cccc4cccc2c34)CC1	25.7	33.7	56.2*	7.8
Nc1ccc2[nH]ncc2c1	10.3	58.5*	45.0	6.1
COc1cc(CN2CCNC(=O)C2CC(=O)NC2CCCC2)cc(OC)c1 (centres undefined)	-5.8	.	.	-1.2
CC(C)C(=O)NC(c1ccccc1)c1cc([N+](=O)[O-])c2cccnc2c1O (centres undefined)	44.1	39.4	55.0*	13.6
CCOC(=O)c1csc(NC(=O)CSc2nnnn2-c2ccc(OC)cc2)n1	-18.2	14.0	2.2	-4.1
